Assay results: ChEMBL document CHEMBL3393048, “Discovery of potent cytotoxic ortho-aryl chalcones as new scaffold targeting tubulin and mitosis with affinity-based fluorescence” (J Med Chem, 2014)
Active and inactive are the calls of the source. The rule behind the calls is not given here.

Tests used:
HepG2 = assay: Antiproliferative activity against human HepG2 cells after 48 hrs by SRB method; type: functional, cell-based; conditions: HepG2, 48 h
Method in brief: (§1)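 SRB assay. Cells in DMEM high glucose with 10% FBS were seeded at 5000/well and grown 24 h; a day-0 plate was fixed at that point. Compounds were added in triplicate for 48 h. IC50 came from nonlinear regression of dose–response curves from at least two independent experiments.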

A549 [1] = assay: Antiproliferative activity against human A549 cells after 48 hrs by SRB method; type: functional, cell-based; conditions: A549, 48 h
Method in brief: as §1, with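 “h. Cells were fixed with TCA at 4 °C for 1 h, stained with 0.4% SRB, and the dye was solubilized in 10 mM Tris pH 10.4. OD was read at 515 nm with day-0 OD subtracted.” for “h.”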

Tubulin (Homo sapiens) [2] = molecular target: T1, Tubulin (Homo sapiens) (UniProt P68371+Q9H4B7+P0DPH7+P68366+Q13509+Q71U36+P04350+Q3ZCM7+P07437+P68363+Q9BQE3+Q6PEY2+Q13885+Q9BVA1+Q9BUF5); assay: Inhibition of tubulin polymerization (unknown origin) at 5 uM by DAPI staining-based fluorescence microscopy; type: protein-complex assay
MCF7 [3] = assay: Antiproliferative activity against human MCF7 cells after 48 hrs by SRB method; type: functional, cell-based; conditions: MCF7, 48 h; method in brief: as §1
SW480 = assay: Antiproliferative activity against human SW480 cells after 48 hrs by SRB method; type: functional, cell-based; conditions: SW480, 48 h; method in brief: as §1
[4] = Antiproliferative activity against human CNE2 cells after 48 hrs by SRB method; type: functional, cell-based; conditions: CNE-2, 48 h; method in brief: as §1
A549 [5] = assay: Antimitotic activity in human A549 cells assessed as inhibition of microtubule reassembly in interphase cells at 31 nM incubated for 24 hrs followed by cold treatment for 1 hr measured after 15 mins warm up by DAPI staining-based immunofluorescence microscopy; type: functional, cell-based
Method in brief: (§2)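 A549 cells, 6 × 10⁴ per confocal dish, grown 24 h, then exposed 24 h (vehicle 0.5% DMSO, 37 °C). Dishes were held on ice 1 h to depolymerize microtubules, then rewarmed at 37 °C for 0, 5, 10 or 15 min. Cells were fixed in prewarmed paraformaldehyde 15 min and permeabilized with Triton X-100. […] Imaged by confocal microscopy.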

[6] = Drug resistance index, ratio of IC50 for vincristine-resistant human HCT8 cells to IC50 for human HCT8 cells; type: functional, HCT-8
Method in brief: (§3)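 Drug resistance index = IC50 in the resistant line / IC50 in its parental line. […] Pairs: A549/CDDP vs A549, MCF-7/DOX vs MCF-7, A2780/TAX vs A2780, HCT-8/VCT vs HCT-8.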

Tubulin = assay: Inhibition of tubulin polymerization (unknown origin) by DAPI staining-based fluorescence microscopy; type: protein-complex assay, Homo sapiens
Method in brief: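 Purified tubulin (99% pure; 20 μM as supplied) mixed with compound in general tubulin buffer (80 mM PIPES pH 6.9, 2.0 mM MgCl₂, 0.5 mM EGTA) with 1 mM GTP, 20% glycerol and DAPI reporter. Polymerization tracked kinetically at 37 °C as fluorescence rise (ex 360, em 450 nm). Duplicate wells per concentration. IC50 from at least two independent experiments.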

[7] = Antiproliferative activity against human HCT8 cells after 48 hrs by SRB method; type: functional, cell-based; conditions: HCT-8, 48 h; method in brief: as §1
Tubulin (Homo sapiens) [8] = molecular target: T1, Tubulin (Homo sapiens); assay: Binding affinity to tubulin (unknown origin) after 30 mins by fluorescence assay; type: protein-complex assay
Method in brief: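 Intrinsic fluorescence on tubulin binding. Compounds were mixed with tubulin (4 μM or 8 μM) in general tubulin buffer and incubated 30 min. Readings were excitation 430/emission 510 nm or excitation 365/emission 465 nm, with kinetic reads from mixing. ΔF = stable emission minus tubulin-only fluorescence. Optimal wavelengths were set by wavelength scanning.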

A549 [9] = assay: Induction of microtubule disruption in human A549 cells assessed as multinucleation at 31 nM after 24 hrs by DAPI staining-based immunofluorescence microscopy; type: cell-based
A549 [10] = assay: Cell cycle arrest in human A549 cells assessed as accumulation at G2/M phase at 7.81 to 250 nM after 24 hrs by Hoechst 33342 staining-based ArrayScanVTI analysis; type: functional
Method in brief: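 A549 cells were seeded at 5000/well, cultured overnight, then treated 24 h over a 7.81–250 concentration series. Cells were fixed in prewarmed paraformaldehyde 10 min, permeabilized with Triton X-100, and nuclei stained with Hoechst 33342. Imaging was by ArrayScan VTI high-content analysis. Phase percentage = cells within a gated fluorescence intensity / total cells counted.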

Tubulin (Homo sapiens) [11] = molecular target: T1, Tubulin (Homo sapiens); assay: Displacement of (E)-3-(4-(Dimethylamino)phenyl)-1-(4'-fluoro[1,1'-biphenyl]-2-yl)prop-2-en-1-one from tubulin (unknown origin) at 2 uM by fluorescence assay; type: protein-complex assay
Method in brief: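 Competition assay. Tubulin (4 μM) and probe (8 μM) in general tubulin buffer at 37 °C were incubated until fluorescence plateaued (about 30 min; excitation 430, emission 510 nm). Competitors were then added at 0–80 μM and kinetics recorded at 37 °C. The stable F/F0 ratio was plotted against competitor concentration and fitted.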

Mus musculus = assay: Toxicity in BALB/c nude mouse xenografted with human A549 cells assessed as body weight at 2 mg/kg, ip administered every other day for 2 weeks; type: organism-based; set-up: dose 2 mg/kg, route intraperitoneal; conditions: in vivo, 336 h
Method in brief: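 Female BALB/c nude mice, 5 weeks old, given 1 × 10⁷ A549 cells subcutaneously in the right flank. At about 100 mm³ tumor volume, randomized into groups of eight. Dosed ip at 2 mg/kg every other day for 2 weeks. Controls received normal saline with 0.5% DMSO and 5% Kolliphor HS 15. Body weight monitored throughout.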

A549 [12] = assay: Drug resistance index, ratio of IC50 for cis-platinum-resistant human A549 cells to IC50 for human A549 cells; type: functional; method in brief: as §3
MCF7 [13] = assay: Antiproliferative activity against doxorubicin-resistant human MCF7 cells after 48 hrs by SRB method; type: functional, cell-based; conditions: MCF7, 48 h; method in brief: as §1
A549 [14] = assay: Induction of microtubule disruption in human A549 cells assessed as massive and dotted microtubule disorder formation at 31 nM after 24 hrs by DAPI staining-based immunofluorescence microscopy; type: cell-based
A549 [15] = assay: Cell cycle arrest in human A549 cells assessed as accumulation at G2/M phase at 31.25 nM after 24 hrs by Hoechst 33342 staining-based ArrayScanVTI analysis; type: functional
A2780 [16] = assay: Drug resistance index, ratio of IC50 for taxol-resistant human A2780 cells to IC50 for human A2780 cells; type: functional; method in brief: as §3
A549 [17] = assay: Induction of microtubule disruption in human A549 cells assessed as multipolarization of spindle at 31 nM after 24 hrs by DAPI staining-based immunofluorescence microscopy; type: cell-based
A549 [18] = assay: Antiproliferative activity against cis-platinum-resistant human A549 cells after 48 hrs by SRB method; type: functional, cell-based; conditions: A549, 48 h
Method in brief: as §1, with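 “h. Cells were fixed with TCA at 4 °C for 1 h, stained with 0.4% SRB, and the dye was solubilized in 10 mM Tris pH 10.4. OD was read at 515 nm with day-0 OD subtracted.” for “h.”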

A2780 [19] = assay: Antiproliferative activity against human A2780 cells after 48 hrs by SRB method; type: functional, cell-based; conditions: A2780, 48 h; method in brief: as §1
A2780 [20] = assay: Antiproliferative activity against taxol-resistant human A2780 cells after 48 hrs by SRB method; type: functional, cell-based; conditions: A2780, 48 h; method in brief: as §1
[21] = Antiproliferative activity against vincristine-resistant human HCT8 cells after 48 hrs by SRB method; type: functional, cell-based; conditions: HCT-8, 48 h
Method in brief: as §1, with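 “h. Cells were fixed with TCA at 4 °C for 1 h, stained with 0.4% SRB, and the dye was solubilized in 10 mM Tris pH 10.4. OD was read at 515 nm with day-0 OD subtracted.” for “h.”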

A549 [22] = assay: Antimitotic activity in human A549 cells assessed as inhibition of microtubule reassembly in mitotic cells at 31 nM incubated for 24 hrs followed by cold treatment for 1 hr measured after 15 mins warm up by DAPI staining-based immunofluorescence microscopy; type: functional, cell-based; method in brief: as §2
A549 [23] = assay: Antimitotic activity in human A549 cells assessed as multinucleation at 31 nM incubated for 24 hrs followed by cold treatment for 1 hr measured after 15 mins warm up by DAPI staining-based immunofluorescence microscopy; type: functional, cell-based; method in brief: as §2
A549 [24] = assay: Antitumor activity against human A549 cells xenografted in BALB/c nude mouse assessed as reduction in tumor weight at 2 mg/kg, ip administered every other day for 2 weeks (reference value: 1.446 gm); type: functional; conditions: route intraperitoneal
A549 [25] = assay: Antitumor activity against human A549 cells xenografted in BALB/c nude mouse assessed as reduction in tumor volume at 2 mg/kg, ip administered every other day for 2 weeks (reference value: 1806.9 mm'3); type: functional; conditions: route intraperitoneal
A549 [26] = assay: Antimitotic activity in human A549 cells assessed as multipolarization of spindle at 31 nM incubated for 24 hrs followed by cold treatment for 1 hr measured after 15 mins warm up by DAPI staining-based immunofluorescence microscopy; type: functional, cell-based; method in brief: as §2
Tubulin (Homo sapiens) [27] = molecular target: T1, Tubulin (Homo sapiens); assay: Binding affinity to tubulin (unknown origin) by fluorescence assay in presence of DTNB; type: protein-complex assay
A549 [28] = assay: Antimitotic activity in human A549 cells assessed as disorganized mitosis at 31 nM incubated for 24 hrs followed by cold treatment for 1 hr measured after 15 mins warm up by DAPI staining-based immunofluorescence microscopy; type: functional, cell-based; method in brief: as §2
MCF7 [29] = assay: Drug resistance index, ratio of IC50 for doxorubicin-resistant human MCF7 cells to IC50 for human MCF7 cells; type: functional; method in brief: as §3
A549 [30] = assay: Induction of apoptosis in human A549 cells assessed as late apoptotic cells at 0.25 uM after 48 hrs by Annexin V-FITC/propidium iodide staining-based flow cytometry (reference value: 0.10%); type: functional
A549 [31] = assay: Induction of apoptosis in human A549 cells assessed as necrotic cells at 0.25 uM after 48 hrs by Annexin V-FITC/propidium iodide staining-based flow cytometry (reference value: 0.06%); type: functional
A549 [32] = assay: Induction of apoptosis in human A549 cells assessed as early apoptotic cells at 0.25 uM after 48 hrs by Annexin V-FITC/propidium iodide staining-based flow cytometry (reference value: 0.47%); type: functional
A549 [33] = assay: Induction of apoptosis in human A549 cells assessed as viable cells at 0.25 uM after 48 hrs by Annexin V-FITC/propidium iodide staining-based flow cytometry (reference value: 99.37%); type: functional; conditions: A549, 48 h, read-out: Activity

COc1cc(/C=C/C(=O)c2ccccc2-c2ccc(F)cc2)ccc1O
IC50 (HepG2): 2800 nM | IC50 (A549 [1]): 7600 nM | inhibition (Tubulin (Homo sapiens) [2]): inactive | IC50 (MCF7 [3]): 4000 nM | IC50 (SW480): 6600 nM | IC50 [4]: 2500 nM

COc1ccc(/C=C/C(=O)c2ccccc2-c2cccc(F)c2)cc1O
inhibition (A549 [5]): Active | Ratio IC50 [6]: 3.6 | IC50 (Tubulin): 490 nM | IC50 [7]: 16 nM | Activity (Tubulin (Homo sapiens) [8]): Dose-dependent effect | Activity (A549 [9]): Active | Activity (A549 [10]): Active | Activity (Tubulin (Homo sapiens) [11]): Active | Activity (Mus musculus): Non-toxic | Ratio IC50 (A549 [12]): 16 | IC50 (HepG2): 8 nM | IC50 (A549 [1]): 11 nM | IC50 (MCF7 [13]): 2 nM | Activity (A549 [14]): Active | Activity (A549 [15]): Active | Ratio IC50 (A2780 [16]): 18 | Activity (A549 [17]): Active | IC50 (A549 [18]): 180 nM | IC50 (A2780 [19]): 13 nM | IC50 (A2780 [20]): 230 nM | IC50 [21]: 57 nM | inhibition (A549 [22]): Active | Activity (A549 [23]): Active | Activity (A549 [24]): 0.641 g | IC50 (MCF7 [3]): 65 nM | IC50 (SW480): 10 nM | Activity (A549 [25]): 965.6 mm3 | Activity (A549 [26]): Active | IC50 [4]: 17 nM | Activity (Tubulin (Homo sapiens) [27]): inactive | Activity (A549 [28]): Active | Ratio IC50 (MCF7 [29]): 0.03

COc1cc2c(c(OC)c1OC)-c1ccc(OC)c(=O)cc1[C@@H](NC(C)=O)CC2 [COLCHICINE]
Activity (A549 [30]): 37.72% | Activity (A549 [31]): 6.93% | IC50 (A549 [1]): 50 nM | Activity (A549 [15]): Active | Activity (A549 [32]): 36.19% | viability at 0.25 µM (A549 [33]): 19.2%
